Entries after “also recorded” stand apart in the source; their conditions may differ.
How the values were obtained:
AML cell lines [1] = test: CellTiter-Glo cell viability across the cell line panel; type: cell-based, human; conditions: for sensitivity of the Val-boroPro-sensitive AML cell lines to the compound: cell viability relative to DMSO; for sensitivity of the Val-boroPro-sensitive AML cell lines to the compound / reduction in cell viability: 48 h
[2] = system: caspase-1 knockout OCI-AML2, MV4;11 and THP-1 cells; test: Cell viability of caspase-1 knockout cells; type: cell-based, human
G-CSF and Cxcl1 = conditions: mice; cited from earlier work
[3] = system: CARD8−/− THP-1, MV4;11 and OCI-AML2 cells; test: LDH release / GSDMD cleavage in CARD8 knockout cells; type: cell-based, human; conditions: 2 μM; 24 h OCI-AML2 and MV4;11, 48 h THP-1
G-CSF = conditions: healthy volunteers and cancer patients; cited from earlier work
K562 cells = test: CellTiter-Glo cell viability assay; type: cell-based, human
[4] = Evaluation in wild-type C57BL/6J mice; type: in vivo, mouse; conditions: 20 μg i.p.
Outline: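 Female C57BL/6J mice (7 weeks) received vehicle (1 mM HCl/PBS) or 20 μg either once (n=5/group, harvested at 6 h or 24 h) or once daily, 5 days/week for two weeks (10 doses, n=4, harvested 24 h after the last dose). Blood was analysed for complete blood count and blood chemistry.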

[5] = system: NLRP1−/− THP-1 and MV4;11 cells; test: LDH release / GSDMD cleavage in NLRP1 knockout cells; type: cell-based, human
primary AML cells = test: Primary cancer cell assay; type: cell-based, human; conditions: 20 µM, 48 h, FACS
[6] = system: primary human cord blood CD34+ cells; test: CellTiter-Glo cell viability assay; type: cell-based; conditions: 6 μM, 24 h, Cell Titer Glo
Outline: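 Human cord blood cells were thawed in IMDM/15% FBS with DNase1 (1 mg/mL). Culture medium was IMDM/10% FBS with TPO, SCF and G-CSF (each 100 ng/mL). Cells were assayed immediately after thawing at 2000 cells/well with pintool compound addition, incubated 22 h at 37 °C, and read by CellTiter-Glo luminescence after 2 min shaking and 10 min at room temperature.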

[7] = system: HEK 293T cells stably expressing hCASP1 and hGSDMD transfected with CARD8; test: LDH release from transfected HEK 293T cells; type: cell-based, human; conditions: 2 μM, 24 h; CARD8 but not NLRP1 or S297A CARD8
Outline: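 HEK 293T cells stably expressed human caspase-1 (hygromycin-selected) and gasdermin D (puromycin-selected) after lentiviral transduction. They were seeded at 0.5 × 10^6/well in DMEM/10% FBS one day before Fugene HD transfection, with total DNA brought to 2 μg with RFP vector; RFP vector alone served as mock. After 24 h, cells got DMSO or 2 μM for a further 24 h. Supernatant LDH was measured (mean ± SEM, three experiments).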

HEK 293T cells = test: CellTiter-Glo cell viability assay; type: cell-based, human; conditions: HEK293T
sensitive AML cell lines = test: Immunoblotting of GSDMD and PARP cleavage; type: cell-based, human; conditions: 24 h
[8] = cited from earlier work
non-AML cell lines = test: CellTiter-Glo cell viability across the cell line panel; type: cell-based, human
Outline: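 Cells were dispensed at 2000 cells/well in 25 μL of medium, and compound was added by pintool. MV4;11 and RS4;11 were incubated 22 h and all other lines 46 h, at 37 °C. Plates were equilibrated to room temperature, then CellTiter-Glo was added, with 2 min orbital shaking and 10 min at room temperature. Luminescence is expressed relative to DMSO as mean ± SEM of three biological replicates.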

primary T-ALL samples = test: Primary cancer cell assay; type: cell-based, human; conditions: 20 µM, FACS
Outline: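 Bone marrow aspirates were strained, Ficoll-separated and ACK-lysed, then frozen; AML samples 1–4 were first passaged in NSG mice. Cells were thawed in IMDM/15% FBS with DNase1 and cultured with 2-mercaptoethanol, G-CSF, SCF, IL-3 and FLT3-ligand. One day later, 100,000 cells/well were treated in triplicate with 20 μM or DMSO for 40 h at 37 °C. Death was scored by flow cytometry (anti-human/anti-mouse CD45, PI or DAPI).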

Tolerability in MV4 = type: in vivo, mouse; conditions: NSG mice, 20 μg i.p., treatment day 23
Outline: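 Disseminated MV4;11-Luc NSG model: mice were dosed i.p. with 100 μL vehicle (1 mM HCl/PBS) or 20 μg/100 μL daily, 5 days/week, and weighed daily. After 23 days of dosing, peripheral blood was taken from 3 mice per group, chosen by high, median and low BLI flux. It was analysed for complete blood counts and blood chemistry. Femur, spleen, lung and liver sections were H&E-stained.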

[9] = system: primary human cancer AML-10; test: AML-10 patient-derived xenograft; type: in vivo, mouse; conditions: 2 mg/kg, PDX model
primary B-ALL = test: Primary cancer cell assay; type: cell-based, human; conditions: 20 µM, 48 h, FACS
[10] = system: CASP1−/− MV4;11 leukemia cells; test: Disseminated CASP1−/− MV4; type: in vivo, mouse; conditions: 20 μg i.p. once daily, 5 days a week, 3 weeks
Outline: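 NSG mice (female, 7 weeks, 200 cGy irradiated) received 1 million luciferase-expressing CASP1−/− MV4;11 cells by tail vein. On day 5 they were randomized (n=9/group) and dosed i.p. with 100 μL vehicle (1 mM HCl in PBS, pH 7.4) or 20 μg/100 μL once daily, 5 days/week. Dosing stopped after 3 weeks. Burden was tracked by bioluminescence; survival to moribund state used all 9 animals.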

MV4;11 leukemia cells = test: Disseminated MV4; type: in vivo, mouse; conditions: 20 μg i.p. once daily, 5 days a week for 4 weeks; log-rank test
Outline: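 Luciferase-expressing MV4;11 cells (1 million, neomycin-selected) were injected into the tail vein of 200 cGy-irradiated 7-week female NSG mice. From day 5, randomized mice (n=9/group) got 100 μL i.p. vehicle (1 mM HCl in PBS, pH 7.4) or 20 μg/100 μL once daily, 5 days/week for 4 weeks. BLI tracked burden. Survival ran from inoculation to moribund state (6/group), analysed by log-rank test.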

THP-1 or MV4;11 cells = test: LDH release with Val-boroPro plus bortezomib; type: cell-based, human; conditions: bortezomib 100 nM with Val-boroPro 2 μM, 6 h
AML cell lines [11] = conditions: cited from earlier work

SMILES: CC[C@@H](C)[C@H](N)C(=O)N1Cc2ccccc2C1 [L-allo-Ile-isoindoline]
- sensitivity of the Val-boroPro-sensitive AML cell lines to the compound (AML cell lines [1]): sensitive
- sensitivity of caspase-1 knockout cells [2]: resistant

SMILES: CC(C)[C@H](N)C(=O)N1CCC[C@H]1B(O)O [Val-boroPro]
- serum protein levels of several cytokines, including G-CSF and Cxcl1 (G-CSF and Cxcl1): increases
- sensitivity of CARD8−/− cells (GSDMD cleavage, cell death) [3]: completely resistant
- levels of a number of cytokines, including G-CSF (G-CSF): elevated
- cell death after 5 days of treatment (K562 cells): no cell death
- effects on peripheral blood counts or body weight [4]: no significant effects
- pyroptosis in NLRP1−/− cells [5]: induced pyroptosis
- cell death in primary AML samples (primary AML cells): sensitive
- cell death in primary CD34+ human cord blood cells [6]: sensitive
- reduction in cell viability (AML cell lines [1]; KG1, THP-1 and NOMO-1): 40–65%
- reduction in cell viability (AML cell lines [1]; MV4;11, OCI-AML2, SET-2, RS4;11 and MOLM-13): > 80%
- IC50 (AML cell lines [1]; Homo sapiens, read-out: IC50 values in sensitive AML cell lines): 0.006 to 0.206 µM
- time in which cells died (AML cell lines [1]; MV4;11 and OCI-AML2 cells): 1 to 2 days
- compound treatment required to achieve maximal cell killing (AML cell lines [1]; THP-1 and NOMO-1 cells): 5 days
- cytotoxicity in CARD8-expressing HEK 293T cells [7]: sensitive
- cell death after 5 days of treatment (HEK 293T cells): no cell death
- sensitivity of caspase-1 knockout cells [2]: resistant
- cleavage of gasdermin D (GSDMD), not PARP (sensitive AML cell lines): induced cleavage
- maximum tolerated dose in humans [8]: without reaching a maximum tolerated dose
- serum concentrations reached in humans [8]: > 0.1 µM
- activity against non-AML cell lines tested (non-AML cell lines): no activity
- cell death in primary T-ALL samples (primary T-ALL samples): completely resistant
- effects on peripheral blood cell counts, serum chemistry, body weight (Tolerability in MV4): no significant effects
- weight loss associated with leukemia progression [9]: slowed weight loss
- cell death in primary B-ALL (primary B-ALL): sensitive
- efficacy against CASP1−/− MV4;11 cells in vivo (bioluminescence, survival) [10]: absolutely no efficacy; also recorded: not statistically different
- median extension in survival (MV4;11 leukemia cells): 24.5 days

SMILES: CC(C)C[C@H](NC(=O)[C@H](Cc1ccccc1)NC(=O)c1cnccn1)B(O)O [bortezomib]
- effect on activation of CARD8 by Val-boroPro (LDH release) (THP-1 or MV4;11 cells): blocks

SMILES: N[C@@H](CC(=O)N1CCn2c(nnc2C(F)(F)F)C1)Cc1cc(F)c(F)cc1F [sitagliptin]
- sensitivity of the Val-boroPro-sensitive AML cell lines to the compound (AML cell lines [1]): not sensitive

SMILES: N#C[C@@H]1CCCN1C(=O)CNC12CC3CC(CC(O)(C3)C1)C2 [vildagliptin]
- anti-AML cytotoxicity on its own (AML cell lines [11]): did not exhibit any anti-AML cytotoxicity
